The values below come from ChEMBL document CHEMBL4304739, “Discovery of 3-(Indol-5-yl)-indazole Derivatives as Novel Myeloid Differentiation Protein 2/Toll-like Receptor 4 Antagonists for Treatment of Acute Lung Injury” (J Med Chem, 2019).

The target of series [1] is Non-receptor tyrosine-protein kinase TYK2 (Homo sapiens) (UniProt P29597). In words: Inhibition of wild-type human partial length TYK2 JH1 catalytic domain (V877 to C1187 residues) expressed in mammalian expression system at 1 uM by Kinomescan method. In outline:
(§1)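 Single-concentration screen at 1 μM on the KINOMEscan panel (98 kinases), run by the platform provider. Results are given as percent of control: % Ctrl = [(test signal − positive control signal)/(negative control signal − positive control signal)] × 100. DMSO serves as negative control (100% Ctrl) and a control compound as positive control (0% Ctrl). Lower values mean stronger binding hits.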

Series [2] deals with Insulin receptor (Homo sapiens) (UniProt P06213). As to the kind of experiment: Inhibition of wild-type human partial length INSR (P997 to E1318 residues) expressed in mammalian expression system at 1 uM by Kinomescan method. In outline: (§2)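 Binding-competition screen on the KINOMEscan platform, run by the provider, with the test compound at 1 μM. Readout is percent of control: (test signal − positive control signal)/(negative control signal − positive control signal) × 100. The DMSO negative control is set as 100% Ctrl and a control compound as 0% Ctrl. Lower values mean stronger hits.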

Series [3] has as its target Platelet-derived growth factor receptor beta (Homo sapiens) (UniProt P09619). As to the kind of experiment: Inhibition of wild-type human partial length PDGFRB (V582 to Y1009 residues) expressed in bacterial expression system at 1 uM by Kinomescan method. Put shortly:
as §2

The test system of series [4] is Serine/threonine-protein kinase B-raf (Homo sapiens), P15056 [V600E]. As to the kind of experiment: Inhibition of human partial length BRAF V600E mutant (S429 to E741 residues) expressed in mammalian expression system at 1 uM by Kinomescan method. In outline:
(§3)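 KINOMEscan competition binding screen at 1 μM compound. Results reported as % of control = (test − positive control)/(DMSO negative control − positive control) × 100, where lower values mean stronger hits.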

The target of series [5] is Inhibitor of nuclear factor kappa-B kinase subunit alpha (Homo sapiens) (UniProt O15111). In words: Inhibition of wild-type human full length IKK-alpha (M1 to E745 residues) expressed in mammalian expression system at 1 uM by Kinomescan method. In outline: as §3
Series [6] addresses Serine/threonine-protein kinase ULK2 (Homo sapiens) (UniProt Q8IYT8). In words: Inhibition of wild-type human partial length ULK2 (M1 to S301 residues) expressed in mammalian expression system at 1 uM by Kinomescan method. Put shortly: as §1
In series [7] the target is Serine/threonine-protein kinase STK11 (Homo sapiens) (UniProt Q15831). As to the kind of experiment: Inhibition of wild-type human full length LKB1 (M1 to Q433 residues) expressed in bacterial expression system at 1 uM by Kinomescan method. In outline: as §3
Series [8] deals with Fibroblast growth factor receptor 2 (Homo sapiens) (UniProt P21802). As to the kind of experiment: Inhibition of wild-type human partial length FGFR2 (D457 to E769 residues) expressed in bacterial expression system at 1 uM by Kinomescan method. Put shortly:
as §2

For series [9], the target named is Dual specificity mitogen-activated protein kinase kinase 1 (Homo sapiens) (UniProt Q02750). As to the kind of experiment: Inhibition of wild-type human full length MEK1 (M1 to V393 residues) expressed in mammalian expression system at 1 uM by Kinomescan method. In outline:
as §3

Series [10] has as its target Receptor tyrosine-protein kinase erbB-2 (Homo sapiens) (UniProt P04626). In words: Inhibition of wild-type human partial length ERBB2 (K646 to V1225 residues) expressed in mammalian expression system at 1 uM by Kinomescan method. Put shortly: as §2
In series [11] the target is Serine/threonine-protein kinase Chk1 (Homo sapiens) (UniProt O14757). In words: Inhibition of wild-type human partial length CHEK1 (M1 to G289 residues) expressed in bacterial expression system at 1 uM by Kinomescan method. In outline: as §2
Series [12] concerns Mus musculus. As to the kind of experiment: Antiinflammatory activity in LPS-induced C57BL/6 mouse model of acute lung injury assessed as reduction in airspace inflammation at 5 to 10 mg/kg, iv pretreated for 15 mins followed by LPS stimulation and measured after 6 hrs by H and E staining-based microscopic analysis. The series is classed as functional, organism-based. Put shortly:
(§4)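 Male C57BL/6 mice (18−22 g; n=8 per group). Compound in 0.1% CMC-Na given by tail vein injection 15 min before intraperitoneal LPS (20 mg/kg); controls received saline. Mice were sacrificed 6 h after LPS, and serum and lung tissue were collected.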

Series [13] concerns the target Focal adhesion kinase 1 (Homo sapiens) (UniProt Q05397). In words: Inhibition of wild-type human partial length FAK (D402 to R696 residues) expressed in bacterial expression system at 1 uM by Kinomescan method. In outline: as §2
For series [14], the target named is Tyrosine-protein kinase JAK3 (Homo sapiens) (UniProt P52333). As to the kind of experiment: Inhibition of wild-type human partial length JAK3 JH1 catalytic domain (I781 to S1124 residues) expressed in mammalian expression system at 1 uM by Kinomescan method. Put shortly:
as §2

In series [15] the target is Atypical kinase COQ8A, mitochondrial (Homo sapiens) (UniProt Q8NI60). As to the kind of experiment: Inhibition of wild-type human […] length ADCK3 (M280 to Q647 residues) expressed in bacterial expression system at 1 uM by Kinomescan method. Put shortly: as §3
Series [16] deals with Glycogen synthase kinase-3 beta (Homo sapiens) (UniProt P49841). In words: Inhibition of wild-type human full length GSK3B (M1 to T433 residues) expressed in mammalian expression system at 1 uM by Kinomescan method. Put shortly: as §3
Series [17] has as its system Mus musculus. In words: Antiinflammatory activity in LPS-induced C57BL/6 mouse model of acute lung injury assessed as appearance of normal pulmonary lobule structure at 5 to 10 mg/kg, iv pretreated for 15 mins followed by LPS stimulation and measured after 6 hrs by H and E staining-based microscopic analysis. The class given is functional, organism-based. In outline: as §4

Series [18] has as its target Serine/threonine-protein kinase PLK4 (Homo sapiens) (UniProt O00444). As to the kind of experiment: Inhibition of wild-type human partial length PLK4 (M1 to S273 residues) expressed in mammalian expression system at 1 uM by Kinomescan method. In outline:
as §2

The test system of another series is Peritoneal macrophage. As to the kind of experiment: Cytotoxicity against ICR mouse peritoneal macrophages assessed as reduction in cell viability at 10 uM measured after 24 hrs by MTT assay. The series is classed as cell-based. Put shortly: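 Peritoneal macrophages from ICR mice, 2.0×10^4 cells/well in DMEM with 10% FBS. Cells exposed to compound for 24 h, then MTT (5 mg/ml in 0.9% NaCl) added for 4 h at 37 °C in 5% CO2. Absorbance read at 490 nm; final DMSO 0.1%.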
Background: Tetrazolium dyes change colour on reduction, which living cells bring about.

The test system of series [19] is Tyrosine-protein kinase ABL1 (Homo sapiens), P00519 [E255K]. In words: Inhibition of human phosphorylated ABL1 E255K mutant (S229 to K512 residues) expressed in mammalian expression system at 1 uM by Kinomescan method. Put shortly: as §3
The target of series [20] is cAMP-dependent protein kinase catalytic subunit alpha (Homo sapiens) (UniProt P17612). As to the kind of experiment: Inhibition of wild-type human partial length PKAC-alpha (G10 to F351 residues) expressed in bacterial expression system at 1 uM by Kinomescan method. Put shortly: as §2
The target in series [21] is Bone morphogenetic protein receptor type-2 (Homo sapiens) (UniProt Q13873). In words: Inhibition of wild-type human partial length BMPR2 (R179 to Q526 residues) expressed in mammalian expression system at 1 uM by Kinomescan method. Put shortly:
as §2

Series [22] deals with Mitogen-activated protein kinase 3 (Homo sapiens) (UniProt P27361). In words: Inhibition of wild-type human full length ERK1 (M1 to P379 residues) expressed in bacterial expression system at 1 uM by Kinomescan method. In outline:
as §3

Each structure is given as a SMILES string. Active and inactive are the calls of the source. The rule behind the calls is not given here.

Chain of Serine/threonine-protein kinase Chk1 (Homo sapiens) (O14757 whole entry, the tested form may be a part): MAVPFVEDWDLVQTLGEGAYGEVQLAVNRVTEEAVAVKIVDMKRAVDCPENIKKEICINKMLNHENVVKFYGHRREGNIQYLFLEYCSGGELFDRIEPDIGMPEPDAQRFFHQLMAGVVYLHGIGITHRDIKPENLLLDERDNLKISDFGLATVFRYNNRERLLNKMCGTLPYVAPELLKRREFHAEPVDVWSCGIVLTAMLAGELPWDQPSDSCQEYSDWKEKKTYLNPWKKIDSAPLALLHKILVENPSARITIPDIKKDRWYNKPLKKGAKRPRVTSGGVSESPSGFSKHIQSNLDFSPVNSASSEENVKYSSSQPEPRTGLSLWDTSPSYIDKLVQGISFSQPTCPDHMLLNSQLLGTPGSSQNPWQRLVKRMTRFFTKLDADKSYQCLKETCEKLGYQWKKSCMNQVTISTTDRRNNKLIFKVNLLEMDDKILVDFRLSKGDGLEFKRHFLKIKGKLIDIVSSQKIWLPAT
Chain of Receptor tyrosine-protein kinase erbB-2 (Homo sapiens) (P04626 whole entry, the tested form may be a part): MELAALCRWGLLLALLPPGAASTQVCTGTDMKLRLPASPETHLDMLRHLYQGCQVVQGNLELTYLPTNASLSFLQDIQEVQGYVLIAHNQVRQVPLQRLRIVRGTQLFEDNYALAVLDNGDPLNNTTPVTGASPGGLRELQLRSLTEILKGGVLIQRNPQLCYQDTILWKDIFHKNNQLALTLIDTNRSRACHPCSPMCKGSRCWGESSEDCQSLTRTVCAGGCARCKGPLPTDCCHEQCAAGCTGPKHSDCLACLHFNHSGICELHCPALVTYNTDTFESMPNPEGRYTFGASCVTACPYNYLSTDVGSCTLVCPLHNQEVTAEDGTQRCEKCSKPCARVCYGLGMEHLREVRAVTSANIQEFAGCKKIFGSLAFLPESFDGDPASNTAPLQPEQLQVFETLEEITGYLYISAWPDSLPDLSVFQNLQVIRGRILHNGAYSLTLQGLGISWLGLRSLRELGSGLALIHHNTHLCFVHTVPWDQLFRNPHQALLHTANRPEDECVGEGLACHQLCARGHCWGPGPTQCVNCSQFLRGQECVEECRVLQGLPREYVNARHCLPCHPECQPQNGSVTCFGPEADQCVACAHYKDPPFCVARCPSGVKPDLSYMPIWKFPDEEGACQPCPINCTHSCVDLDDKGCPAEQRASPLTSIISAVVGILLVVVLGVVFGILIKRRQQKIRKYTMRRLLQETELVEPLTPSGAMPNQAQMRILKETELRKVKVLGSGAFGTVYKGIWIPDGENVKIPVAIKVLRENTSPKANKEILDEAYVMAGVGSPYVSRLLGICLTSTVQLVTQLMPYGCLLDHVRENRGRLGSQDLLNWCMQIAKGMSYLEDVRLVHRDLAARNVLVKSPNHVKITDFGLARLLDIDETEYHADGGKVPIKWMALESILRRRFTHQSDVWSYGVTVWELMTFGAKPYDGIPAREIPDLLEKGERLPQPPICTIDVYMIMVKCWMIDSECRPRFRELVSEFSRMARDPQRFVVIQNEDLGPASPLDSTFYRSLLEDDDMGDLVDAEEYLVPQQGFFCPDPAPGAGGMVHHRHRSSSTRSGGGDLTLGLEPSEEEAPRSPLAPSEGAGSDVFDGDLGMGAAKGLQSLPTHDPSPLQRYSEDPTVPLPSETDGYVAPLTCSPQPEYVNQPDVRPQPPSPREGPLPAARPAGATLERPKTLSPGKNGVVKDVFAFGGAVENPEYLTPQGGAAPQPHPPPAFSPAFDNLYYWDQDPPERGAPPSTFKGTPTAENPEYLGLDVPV
Chain of Serine/threonine-protein kinase PLK4 (Homo sapiens) (O00444 whole entry, the tested form may be a part): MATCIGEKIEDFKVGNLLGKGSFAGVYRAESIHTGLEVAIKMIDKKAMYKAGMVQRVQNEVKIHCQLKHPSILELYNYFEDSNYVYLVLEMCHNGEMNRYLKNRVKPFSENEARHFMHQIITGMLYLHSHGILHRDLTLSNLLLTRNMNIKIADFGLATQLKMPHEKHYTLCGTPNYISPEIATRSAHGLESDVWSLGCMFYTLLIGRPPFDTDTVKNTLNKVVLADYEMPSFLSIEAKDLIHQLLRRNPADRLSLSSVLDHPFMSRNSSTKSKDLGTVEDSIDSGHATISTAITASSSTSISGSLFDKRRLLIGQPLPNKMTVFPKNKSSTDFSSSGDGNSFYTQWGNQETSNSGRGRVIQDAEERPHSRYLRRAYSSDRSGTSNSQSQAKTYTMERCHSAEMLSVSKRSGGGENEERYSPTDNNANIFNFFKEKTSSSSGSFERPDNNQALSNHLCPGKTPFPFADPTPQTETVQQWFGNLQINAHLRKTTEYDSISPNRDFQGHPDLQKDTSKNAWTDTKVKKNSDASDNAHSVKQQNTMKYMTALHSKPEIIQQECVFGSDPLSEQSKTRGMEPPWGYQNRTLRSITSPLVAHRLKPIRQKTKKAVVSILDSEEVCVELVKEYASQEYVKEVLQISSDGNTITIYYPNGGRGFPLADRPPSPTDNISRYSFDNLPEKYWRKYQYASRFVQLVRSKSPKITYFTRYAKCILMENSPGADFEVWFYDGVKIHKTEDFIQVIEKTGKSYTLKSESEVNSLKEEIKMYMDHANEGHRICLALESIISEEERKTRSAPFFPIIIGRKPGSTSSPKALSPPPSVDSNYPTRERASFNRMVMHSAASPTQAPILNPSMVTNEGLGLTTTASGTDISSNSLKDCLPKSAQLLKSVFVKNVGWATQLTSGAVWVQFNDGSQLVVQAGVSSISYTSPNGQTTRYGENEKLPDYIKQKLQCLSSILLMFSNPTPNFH
Chain of Mitogen-activated protein kinase 3 (Homo sapiens) (P27361 whole entry, the tested form may be a part): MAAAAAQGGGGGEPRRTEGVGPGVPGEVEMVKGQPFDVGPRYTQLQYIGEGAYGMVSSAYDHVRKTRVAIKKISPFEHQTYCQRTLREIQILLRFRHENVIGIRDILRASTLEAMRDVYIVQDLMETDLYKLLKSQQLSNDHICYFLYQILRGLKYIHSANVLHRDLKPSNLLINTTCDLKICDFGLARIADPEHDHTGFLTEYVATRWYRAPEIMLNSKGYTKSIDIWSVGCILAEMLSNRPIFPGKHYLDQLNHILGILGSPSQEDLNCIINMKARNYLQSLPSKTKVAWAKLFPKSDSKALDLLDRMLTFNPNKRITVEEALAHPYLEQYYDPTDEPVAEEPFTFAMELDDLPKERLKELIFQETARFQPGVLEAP
Chain of Focal adhesion kinase 1 (Homo sapiens) (Q05397 2-1052 limits assumed): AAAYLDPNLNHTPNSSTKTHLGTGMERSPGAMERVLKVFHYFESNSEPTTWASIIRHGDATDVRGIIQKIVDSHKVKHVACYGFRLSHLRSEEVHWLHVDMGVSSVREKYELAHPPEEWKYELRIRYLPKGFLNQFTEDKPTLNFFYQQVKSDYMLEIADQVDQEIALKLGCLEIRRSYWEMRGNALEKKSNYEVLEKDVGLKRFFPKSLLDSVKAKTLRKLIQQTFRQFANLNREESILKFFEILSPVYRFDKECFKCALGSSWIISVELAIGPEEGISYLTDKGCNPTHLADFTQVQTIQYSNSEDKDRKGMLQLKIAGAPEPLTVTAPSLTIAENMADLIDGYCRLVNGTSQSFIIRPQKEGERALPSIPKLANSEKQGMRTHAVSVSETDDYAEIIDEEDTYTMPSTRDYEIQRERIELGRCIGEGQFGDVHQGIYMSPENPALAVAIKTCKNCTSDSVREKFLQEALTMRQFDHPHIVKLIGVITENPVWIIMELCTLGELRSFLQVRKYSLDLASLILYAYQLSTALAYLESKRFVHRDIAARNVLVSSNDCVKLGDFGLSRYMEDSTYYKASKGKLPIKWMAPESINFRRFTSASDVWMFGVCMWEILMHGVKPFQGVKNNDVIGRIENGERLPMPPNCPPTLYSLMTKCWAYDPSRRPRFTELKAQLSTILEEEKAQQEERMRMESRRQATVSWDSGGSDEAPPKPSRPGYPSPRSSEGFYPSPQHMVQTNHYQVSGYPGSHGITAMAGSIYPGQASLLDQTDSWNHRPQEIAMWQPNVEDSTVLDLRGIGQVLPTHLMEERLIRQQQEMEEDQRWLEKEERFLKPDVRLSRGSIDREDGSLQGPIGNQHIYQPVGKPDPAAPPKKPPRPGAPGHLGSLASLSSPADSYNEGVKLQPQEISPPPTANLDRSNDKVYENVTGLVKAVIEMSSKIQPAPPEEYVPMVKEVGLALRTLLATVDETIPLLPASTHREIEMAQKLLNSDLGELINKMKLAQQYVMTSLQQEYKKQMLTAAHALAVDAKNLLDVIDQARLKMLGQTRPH
Chain of Atypical kinase COQ8A, mitochondrial (Homo sapiens) (Q8NI60 163-647 limits assumed): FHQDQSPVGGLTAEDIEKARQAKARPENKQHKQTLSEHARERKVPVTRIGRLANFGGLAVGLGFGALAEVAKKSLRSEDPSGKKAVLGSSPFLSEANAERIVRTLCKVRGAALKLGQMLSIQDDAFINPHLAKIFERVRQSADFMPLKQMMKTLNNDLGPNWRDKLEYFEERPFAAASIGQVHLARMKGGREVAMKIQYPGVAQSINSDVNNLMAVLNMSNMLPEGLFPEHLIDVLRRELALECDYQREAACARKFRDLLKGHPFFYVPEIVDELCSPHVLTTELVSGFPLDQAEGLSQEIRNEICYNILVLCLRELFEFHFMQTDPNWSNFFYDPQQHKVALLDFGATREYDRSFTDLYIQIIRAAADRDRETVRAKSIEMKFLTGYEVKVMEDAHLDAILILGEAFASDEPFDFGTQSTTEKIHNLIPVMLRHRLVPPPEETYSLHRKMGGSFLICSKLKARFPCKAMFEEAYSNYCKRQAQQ
Chain of Serine/threonine-protein kinase STK11 (Homo sapiens) (Q15831 whole entry, the tested form may be a part): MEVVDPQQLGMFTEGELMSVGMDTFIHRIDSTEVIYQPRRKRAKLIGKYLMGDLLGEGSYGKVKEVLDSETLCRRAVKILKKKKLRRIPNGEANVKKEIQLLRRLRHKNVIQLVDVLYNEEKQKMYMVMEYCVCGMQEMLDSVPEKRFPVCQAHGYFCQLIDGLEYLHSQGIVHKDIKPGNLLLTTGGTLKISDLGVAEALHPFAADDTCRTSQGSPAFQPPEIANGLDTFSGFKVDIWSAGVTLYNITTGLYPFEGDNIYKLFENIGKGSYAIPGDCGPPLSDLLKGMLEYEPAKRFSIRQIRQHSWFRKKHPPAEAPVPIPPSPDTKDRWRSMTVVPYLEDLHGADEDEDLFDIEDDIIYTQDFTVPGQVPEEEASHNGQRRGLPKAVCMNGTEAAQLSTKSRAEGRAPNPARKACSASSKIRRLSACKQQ

Turning to `O=C(Nc1ccc2[nH]nc(-c3ccc4[nH]ccc4c3)c2c1)c1c(Cl)cccc1Cl`, the inhibition result in series [1], in series [2], in series [3], in series [4], in series [5] and in series [6] was “inactive” throughout. The inhibition result in series [7], in series [8], in series [9], in series [10], in [11] and in series [13] was “inactive” throughout. Also, the inhibition result in [14], in [15], in [16], in [18], in series [19] and in [20] was “inactive” each time. In addition, the inhibition result in series [21] and in series [22] was “inactive” each time. For the same compound, the result with Mus musculus [12] and in the series on Mus musculus [17] was Active. Moreover, in the series with Peritoneal macrophage, the Activity result is listed as “Non-Toxic”.
